# In ChEMBL document CHEMBL1153405, “Complementary three-dimensional quantitative structure-activity relationship modeling of binding affinity and functional potency: a study on alpha4beta2 nicotinic ligands” (J Med Chem, 2009):
# Tests used:
# [1] = target: T1, Neuronal acetylcholine receptor; alpha4/beta2 (Homo sapiens, UniProt P17787+P43681); assay: Displacement of [3H]cytisine from human alpha4beta2 nAChR expressed in HEK293 cells; type: cell-based
# [2] = target: T1, Neuronal acetylcholine receptor; alpha4/beta2; assay: Agonist activity at human alpha4beta2 nAChR expressed in HEK293 cells assessed as intracellular calcium level by FLIPR assay; type: functional, cell-based
# Outline: (§1)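 HEK-293 cells stably expressing human α4β2 (subunits cloned from IMR32) were grown in DMEM with 10% FBS at 37 °C and 5% CO2. They were plated on poly-D-lysine for 24 h, then loaded with 2 µM fluo-4/AM for 1.5 h at room temperature. Cells were washed into NMDG Ringer (10 mM CaCl2, pH 7.4) and read by FLIPR at 100 pM–100 µM. Background-subtracted responses were normalized to 100 µM (-)-nicotine, giving pEC50 and maximal efficacy; n = 4-8.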
# [3] = target: T1, Neuronal acetylcholine receptor; alpha4/beta2; assay: Intrinsic activity at human alpha4beta2 nAChR expressed in HEK293 cells assessed as intracellular calcium level by FLIPR assay relative to (-)nicotine; type: cell-based; outline: as §1
# T1 sequence (P17787 whole entry): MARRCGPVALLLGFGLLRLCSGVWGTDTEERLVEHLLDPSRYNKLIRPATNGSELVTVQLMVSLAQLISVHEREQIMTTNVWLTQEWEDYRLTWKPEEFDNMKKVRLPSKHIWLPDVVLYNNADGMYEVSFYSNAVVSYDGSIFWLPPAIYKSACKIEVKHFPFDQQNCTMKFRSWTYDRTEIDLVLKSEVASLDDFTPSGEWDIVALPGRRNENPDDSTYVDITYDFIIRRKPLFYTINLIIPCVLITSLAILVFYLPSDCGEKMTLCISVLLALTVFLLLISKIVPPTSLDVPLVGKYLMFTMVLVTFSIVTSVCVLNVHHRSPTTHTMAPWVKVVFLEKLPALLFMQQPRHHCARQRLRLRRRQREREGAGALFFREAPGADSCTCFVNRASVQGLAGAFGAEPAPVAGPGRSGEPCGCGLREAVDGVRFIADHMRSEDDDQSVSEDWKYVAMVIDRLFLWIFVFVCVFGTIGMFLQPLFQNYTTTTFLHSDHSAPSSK
# T1 sequence (P43681 whole entry): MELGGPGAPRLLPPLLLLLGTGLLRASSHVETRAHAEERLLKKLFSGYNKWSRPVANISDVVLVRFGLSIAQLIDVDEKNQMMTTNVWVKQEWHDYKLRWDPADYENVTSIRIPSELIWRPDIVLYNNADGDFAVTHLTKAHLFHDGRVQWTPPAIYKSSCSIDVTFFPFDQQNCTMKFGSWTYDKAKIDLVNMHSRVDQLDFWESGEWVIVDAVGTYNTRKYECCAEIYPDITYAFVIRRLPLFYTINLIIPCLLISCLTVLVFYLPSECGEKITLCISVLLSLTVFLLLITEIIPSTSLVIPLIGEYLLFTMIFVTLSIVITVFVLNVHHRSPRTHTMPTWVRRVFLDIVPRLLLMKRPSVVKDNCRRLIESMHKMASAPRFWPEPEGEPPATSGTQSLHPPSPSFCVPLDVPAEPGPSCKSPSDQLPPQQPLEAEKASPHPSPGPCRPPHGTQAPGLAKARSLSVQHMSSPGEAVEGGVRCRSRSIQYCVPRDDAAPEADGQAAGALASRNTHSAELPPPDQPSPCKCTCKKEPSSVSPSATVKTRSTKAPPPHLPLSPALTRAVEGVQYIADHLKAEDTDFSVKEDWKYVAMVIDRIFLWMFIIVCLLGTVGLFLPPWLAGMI
Compound,IC50 [1] [nM],EC50 [2] [nM],Efficacy [3] [%]
C1=C(c2cccnc2)CC2CCC1N2 (stereo not drawn),6.76,1000,66
CCOc1cc(N2CCCNCC2)cnc1Br,0.871,257,78
Brc1cncc(N2CCCNCCC2)c1,2.82,182,73
Brc1ccc(N2CCNCC2)cn1,182,2510,129
Oc1cc(N2CCCNCC2)cnc1I,21.9,479,104
C=COc1cncc(N2CCNCC2)c1,191,7590,18
COc1cc(N2CCNCC2)cnc1Br,,17000,68
COc1cncc(N2CCCNCC2)c1,1.91,1410,66
COCCOc1cncc(N2CCCNCC2)c1,2.4,8710,42
Cc1ncc(N2CCNCC2)cc1Cl,525,26900,74
NC(=O)c1cncc(N2CCCNCC2)c1,20,12900,56
c1cncc(N2CCCNCC2)c1,,229,94
CCSc1ccc(N2CCCNCC2)cn1,170,4470,53
Clc1cc(N2CCCNCC2)cnc1Br,1.41,15.1,102
Clc1ncc(N2CCNCC2)cc1Br,229,7940,98
COc1cncc(N2CCCNCCC2)c1,1,120,89
Clc1cncc(OC2CCCNC2)c1 (stereo not drawn),240,1410,15
COc1cncc(C2=CC3CCCC(C2)N3)c1 (stereo not drawn),3.02,4370,13

Compound,IC50 [1] [nM],EC50 [2] [nM],Efficacy [3] [%]
C/C=C\Oc1cncc(N2CCCNCC2)c1,1.29,2090,45
Brc1ccc(N2CCCNCC2)cn1,1,64.6,88
Brc1ccc(N2CCCNCCC2)cn1,0.447,1.29,139
COc1ccc(N2CCCNCC2)cn1,170,11000,88
c1cncc(OC2CCCNC2)c1 (stereo not drawn),191,32400,22
COc1cc(N2CCCNCC2)cnc1Cl,0.676,91.2,116
C=COc1cc(N2CCCNCCC2)cnc1Br,0.38,240,90
c1cncc(OC[C@@H]2CCN2)c1,1.51,,
c1ccc2ncc(N3CCCNCC3)cc2c1,6.61,3630,33
C1=C(c2cccnc2)CC2CCCC1N2 (stereo not drawn),4.47,1200,34
Clc1cncc(N2CCCNCCC2)c1,2,170,103
Clc1cncc(N2CCNCC2)c1,,22900,41
C=COc1cc(N2CCCNCC2)cnc1Br,0.646,110,80
c1cncc(OC2CCNC2)c1 (stereo not drawn),100,28800,54
c1cncc(N2CCCNCCC2)c1,0.891,36.3,78
C=COc1cncc(N2CCCNCC2)c1,5.01,1100,61
Oc1cncc(N2CCCNCC2)c1,2.4,141,120
Clc1ncc(N2CCCNCC2)cc1Br,1.41,57.5,85
